Reference: ChEMBL document CHEMBL1143052, “Synthesis, antimicrobial, and QSAR studies of substituted benzamides” (2007)

Columns and labels:
Bacillus subtilis = experiment: Antibacterial activity against Bacillus subtilis MTCC 2063 after 24 hrs; assay type: functional
Procedure, shortened: (§1)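 Serial broth dilution in double-strength nutrient broth-I.P. Bacteria were grown for 24 h at 37 °C. A DMSO stock was diluted into 1 mL broth tubes to span 5–0.156, then inoculated with a saline suspension of the organism. Tubes were incubated at 37 °C for 24 h and MIC was read. Extra dilutions of the stock then set the exact MIC.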

Escherichia coli = experiment: Antibacterial activity against Escherichia coli MTCC 1652 after 24 hrs; assay type: functional; procedure, shortened: as §1
Aspergillus ficuum = experiment: Antifungal activity against Aspergillus ficuum MTCC 8184 by serial dilution method; assay type: functional
Procedure, shortened: (§2)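 Broth serial dilution against the fungus in Sabouraud dextrose broth-I.P., run like the antibacterial assay. Compounds came from a DMSO stock, and MIC was determined.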

Aspergillus parasiticus = experiment: Antifungal activity against Aspergillus parasiticus MTCC 8189 by serial dilution method; assay type: functional; procedure, shortened: as §2
Staphylococcus aureus = experiment: Antibacterial activity against Staphylococcus aureus MTCC 2901 after 24 hrs

SMILES	pMIC, log(1/MIC) (Bacillus subtilis)	pMIC, log(1/MIC) (Escherichia coli)	-log(1/MIC) (Aspergillus ficuum)	-log(1/MIC) (Aspergillus parasiticus)	-log(1/MIC) (Staphylococcus aureus)	-log(1/MIC) (Escherichia coli)
O=C(Nc1ccc(O)cc1)c1ccccc1O [OSALMID]	0.96	1.2	1.56	1.26	1.26	–
O=C(Nc1ccccc1O)c1ccccc1O	0.96	1.12	1.45	1.2	1.26	–
O=C(Nc1ccccc1)c1cc([N+](=O)[O-])ccc1Cl	1.15	1.2	1.55	1.42	1.35	–
O=C(Nc1ccccc1)c1ccccc1OCc1ccccc1	1.3	1.3	1.69	1.69	1.39	–
O=C(Nc1ccc(O)cc1)c1cc([N+](=O)[O-])ccc1Cl	1.27	1.27	1.58	1.58	1.37	–
Cc1ccc(C(=O)Nc2ccccc2O)cc1	0.96	1.2	1.56	1.26	1.16	–
O=C(Nc1ccccc1O)c1cccc(Cl)c1	1.1	1.2	1.6	1.3	1.16	–
O=C(Nc1ccccc1)c1ccc2ccccc2c1O	1.13	1.17	1.44	1.3	1.26	–
Cc1cccc(C(=O)Nc2ccccc2O)c1	0.96	1.26	1.56	1.3	1.16	–
O=C(Nc1ccccc1O)c1c(O)ccc2ccccc12	1.35	1.29	1.65	1.35	1.23	–
COc1cccc(C(=O)Nc2ccc(O)cc2)c1[N+](=O)[O-]	1.26	1.26	1.36	1.53	1.36	–
O=C(Nc1ccccc1O)c1ccccc1	0.93	1.23	1.43	1.23	1.11	–
O=C(O)c1ccccc1O [SALICYLIC ACID]	–	–	3.1	3.1	–	–
O=C(Nc1ccc(O)cc1)c1cccc(Cl)c1	1	1.17	1.6	1.3	1.3	–
O=C(Nc1ccccc1O)c1ccc2ccccc2c1O	1.2	1.21	1.58	1.62	1.25	–
O=C(Nc1ccccc1O)c1ccccc1Cl	1	1.2	1.6	1.3	1.3	–
O=C(Nc1ccccc1O)c1cc([N+](=O)[O-])cc([N+](=O)[O-])c1	1.38	1.38	1.58	1.69	1.38	–
Cc1cccc(C(=O)Nc2ccc(O)cc2)c1	1.04	1.2	1.56	1.26	1.26	–
O=C(Nc1ccc(O)cc1)c1cc([N+](=O)[O-])cc([N+](=O)[O-])c1	1.38	1.38	1.69	1.69	1.38	–
O=C(O)c1cn(C2CC2)c2cc(N3CCNCC3)c(F)cc2c1=O [CIPROFLOXACIN]	3.33	–	–	–	3.33	3.33
O=C(Nc1ccc(O)cc1)c1ccc2ccccc2c1O	1.25	1.22	1.57	1.62	1.32	–
Cc1ccc(C(=O)Nc2ccc(O)cc2)cc1	0.96	1.26	1.56	1.32	1.26	–
COc1cccc(C(=O)Nc2ccccc2O)c1[N+](=O)[O-]	1.41	1.41	1.71	1.71	1.41	–
O=C(Nc1ccccc1)c1c(O)ccc2ccccc12	1.35	1.35	1.65	1.65	1.35	–
O=C(Nc1ccc(O)cc1)c1c(O)ccc2ccccc12	1.35	1.35	1.65	1.65	1.23	–
COC(=O)c1cccc(O)c1NC(=O)c1ccccc1OCc1ccccc1	1.48	1.35	1.78	1.83	1.48	–
O=C(Nc1ccc(O)cc1)c1ccccc1Cl	1	1.17	1.6	1.31	1.3	–
O=C(Nc1ccccc1O)c1cc([N+](=O)[O-])ccc1Cl	1.07	1.2	1.67	1.52	1.26	–
O=C(/C=C/c1ccccc1)Nc1ccc(O)cc1	0.98	1.16	1.58	1.58	1.28	–
O=C(Nc1ccc(O)cc1)c1ccccc1	0.93	1.23	1.53	1.24	1.23	–
